Shown are actives, neighbours in structure and some others; about 3.1% of the full set was active somewhere.
CFTR F508del cor = F508del CFTR correction, initial screen, CFBE line, single point. CFBE cells, YFP halide quenching; stimulated with forskolin plus potentiator P3; % fluorescence drop versus neutral controls. activity (quench increase), % at 7.58 µM. 350,000 compounds, 0.36% hits;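 active means mean added fluorescence quench of at least 8% versus neutral control, with both replicates also reaching 8%; inconclusive means only one of the mean or replicate conditions met; inactive means mean below 8% and not both replicates reaching 8%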;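 further: cells transiently co-express mutant CFTR-F508del with the halide-sensitive YFP; corrector assay measuring rescue of mutant channel to the surface after 24 h compound exposure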
Env fusion inh = inhibitors of HIV-1 Env-driven cell-cell fusion, primary screen, HeLa-JRFL effector, CEM21 target cells, luciferase; inhibition, % at 12.3 µM; 360,000 compounds, 1.1% hits;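 active means mean replicate inhibition score of at least 50 and every replicate individually at or above 50; inconclusive means only one of the two criteria met; inactive means mean below 50 and not all replicates reaching 50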
Cneo AK release = Cryptococcus neoformans cell lysis inducers, primary screen, AK release luminescence, single concentration; C. neoformans lysis, adenylate kinase release luminescence, 4 h; normalised: neutral wells 0, clomiphene wells 100; lysis activity, % at 15 µM; 360,000 compounds, 0.2% hits; AID 651654, 2012;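 active means mean lysis activity across replicates of at least 80%, whatever share of replicates individually reach that level; inactive means mean lysis activity below 80%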
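Schedule: static 4 h at 37 °C with compound, 1 h detection; system: C. neoformans cells; benchmarks: Clomiphene as positive control; buffer or medium: fresh YPD medium; measure: luminescence rise reflecting yeast cell lysis; measured by: luminescent adenylate kinase detection reagent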
rRNA inh HTS = reduced GFP signal of wild-type E. coli, primary screen, bacterial rRNA inhibitor project, GFP/RFP fluorescence, OD600, single point; GFP signal change (wild-type ribosome), % (no concentration beside the values); AID 720706, 2013; E. coli WT GFP vs humanized-ribosome RFP mutants, 24 h; active compounds read low; DMSO median 0, no signal -100; 350,000 compounds, 1.6% hits;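 active means significant combined selectivity score with lowered wild-type GFP, culture density cut under 30%, mutant RFP and density less affected; inactive means any of these conditions unmet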
miR122 inh = miR-122 Renilla sensor signal increase in Huh7, primary screen, miR-122 inhibitor project, cell-based, single point, plate reader; Huh7 miR-122 Renilla luciferase sensor, 48 h; neutral wells = 0, positive control = 100; activation (reporter increase), % at 12.5 µM; 340,000 compounds, 0.3% hits; AID 602342, 2012;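 active means mean replicate activation score at least 90 and every replicate individually at or above 90; inconclusive means only one of the two criteria met; inactive means neither criterion met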;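 further: higher luciferase means less miR-122 activity so hits act as miR-122 inhibitors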
INS-1E GSIS act = GLuc luminescence reporter in INS-1E cells, primary screen for activators of glucose-dependent secretion of insulin; INS-1E GLuc reporter insulin secretion, 2-3 h; activation, % at 16.6 µM; 370,000 compounds, 0.61% hits;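 active means lowest replicate activation of at least 40%, so every replicate reaches that level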
A number is an active result; n = inactive; u = inconclusive; x = no result shown.

SMILES	CFTR F508del cor	Env fusion inh	Cneo AK release	rRNA inh HTS	miR122 inh	INS-1E GSIS act
CC(=O)c1cccc(NC(=O)NCCc2ccc(Cl)cc2)c1	n	x	n	n	n	n
Cc1ncc(/C=C2\C(=O)Nc3ccccc32)[nH]1	n	n	x	-19	x	n
O=C(O)CCNc1nc(C(F)(F)F)nc2ccccc12	n	n	x	n	n	n
CCC(=O)N1CCCCN2[C@H](CO)[C@H](c3ccc(/C=C/c4ccccc4)cc3)[C@H]2C1	n	x	n	n	n	n
COc1cc(C2C3=C(COC3=O)Oc3cc4c(cc32)OCO4)cc(OC)c1OC(C)=O (stereo not given)	n	n	x	n	101	n
CCCCNc1cc(C(=O)O)cc(S(N)(=O)=O)c1Oc1ccccc1	8.6	n	n	x	n	x
O=C(COc1ncnc2scc(-c3ccc(F)cc3)c12)NCc1ccco1	x	x	n	x	n	x
COc1ccc(C2CC(c3ccc4ccccc4c3)=NN2C(=O)CNC2CCCCC2)cc1 (stereo not given)	n	n	n	n	x	n
O=S1(=O)CCN(C(CO)c2ccccc2)CC1 (stereo not given)	10	n	x	n	x	n
CN1CCc2c(sc(N)c2C(=O)c2ccc(Cl)cc2)C1	n	n	164	n	n	n
CC(C)NC(=O)Nc1ccc2c(c1)CC(=O)N([C@H](C)CO)C[C@H](C)[C@H](CN(C)S(=O)(=O)c1ccc(Cl)cc1)O2	n	x	89	n	n	n
Cc1noc(C)c1S(=O)(=O)N(C)C[C@@H]1Oc2ccc(NS(=O)(=O)c3cn(C)cn3)cc2CC(=O)N([C@@H](C)CO)C[C@H]1C	n	n	n	n	n	n
CCOC(=O)c1cnc(COc2ccc(OC)cc2)[nH]c1=O	52.6	n	x	x	x	x
C[C@@H]1CN([C@@H](C)CO)C(=O)c2cc(NC(=O)Cc3ccccc3)ccc2O[C@@H](C)CCCCO[C@@H]1CN(C)Cc1ccc(C(F)(F)F)cc1	n	n	n	n	n	n
CCN(c1nc(N)c(C(=O)N=C(N)N)nc1Cl)C(C)C	n	69.0	n	x	n	n
O=C(C1CCC1)N1C[C@H]2[C@@H](c3ccccc31)[C@H](CO)N2C(=O)c1ccccc1F	n	x	n	n	n	n
Cc1nc2c(c(N3CCOCC3)n1)OCC(=O)N2	x	x	n	n	x	72.9
O=C(C[C@H]1CC[C@@H]2[C@H](COC[C@H](O)CN2C(=O)Nc2ccccc2)O1)NC1Cc2ccccc2C1	n	x	n	n	n	n
CO[C@H]1CN(C)C(=O)c2cc(NC(=O)Nc3cccc(Cl)c3)ccc2OC[C@@H](C)NC[C@@H]1C	n	n	n	n	x	n
CS(=O)(=O)N1CC(=O)N2[C@H](CO)[C@@H](c3ccc(C#CC4CCCC4)cc3)[C@H]2C1	n	x	x	n	x	n
O=C(NN=C1CCCC1)c1cc(Cl)cc(Cl)c1O	n	n	n	-29	n	n
Cc1cc(C(=O)Nc2cccc3c2O[C@@H](CN(C)Cc2ccc(Cl)c(Cl)c2)[C@@H](C)CN([C@H](C)CO)C3=O)n(C)n1	n	n	n	n	n	n
C[C@H](CO)N1C[C@H](C)[C@@H](CN(C)C(=O)C2CCCCC2)Oc2ncc(C#CC(C)(C)O)cc2C1=O	n	n	x	n	n	n
NC1=NC[C@H](c2ccccc2)N1CCCCC1CCCCC1	n	n	n	n	n	285
COc1cc(/C=C2\SC(=S)N(NC(=O)c3ccccc3O)C2=O)ccc1O	u	n	n	n	n	n
C/C=C/c1ccc([C@@H]2[C@@H](CO)N(C(=O)CC)[C@@H]2CNC(=O)C2CC2)cc1	n	x	n	n	n	n
COc1ccc(CCNC(=O)CCn2c(=O)c3cccn3c3cccnc32)cc1OC	n	n	n	n	n	65
